In PMC11047177 (ESMO Open, 2024):
Entries after “also recorded” stand apart in the source; their conditions may differ.

What was measured:
[1] = Plasma PF-06939999 pharmacokinetics, noncompartmental; assay type: in vivo, human
Procedure, shortened: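 Test compound given orally on an empty stomach. Part 1 had intensive plasma sampling on cycle 1 day 1 and day 15; part 2 had sparse sampling. Plasma was assayed by a validated method with LLOQ 0.250 ng/ml; values below LLOQ were set to zero for summaries. Noncompartmental analysis was done within a dosing interval. Rac was based on AUCτ. Parameters were summarised by dose, cycle and day as geometric means.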

[2] = system: SW1990 and A427 xenograft; test: Preclinical mouse xenograft models; assay type: in vivo; settings: corresponding to a 70% (or greater) inhibition of plasma SDMA; data not shown
[3] = system: non-small-cell lung cancer (NSCLC) cells; settings: in vitro; cited from earlier work

Cc1ncnc2c1ccn2[C@@H]1C[C@H](Oc2cc(C(F)F)c(F)c3c2CNCC3)[C@@H](O)[C@H]1O [PF-06939999]
Dose dependence of exposure (AUCτ and Cmax) ([1]; 0.5 mg q.d. to 6 mg b.i.d.): exposure increased with dose; also recorded: increased in a dose-dependent manner | Variability of AUCτ ([1]; RP2D, 6 mg q.d.): 38% | Variability of Cmax ([1]; RP2D, 6 mg q.d.): 26% | Time to steady-state PK ([1]; b.i.d. and q.d. regimens): ≤ 15 days | Effective half-life ([1]; indicated by Rac after b.i.d. dosing): > 24 h | Tumor growth inhibition [2]: ~100% | Anti-proliferative activity [3]: demonstrated anti-proliferative activity
